Converted amounts (≈) assume the structure as drawn.
What was measured:
[1] = Induction of nitric oxide release in phosphate buffer assessed as nitrite level at 0.1 mM measured every 15 mins for 120 mins followed by every 30 mins for 180 mins by Griess assay; format: physicochemical; conditions: 100 µM
Method in brief: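 Compound at 0.1 mM in phosphate buffer solution, kept at room temperature for 15–300 min. Sampled every 15 min up to 120 min, then every 30 min. Samples mixed with sulfanilamide and N-(1-naphthyl)ethylenediamine dihydrochloride and held 5–10 min at room temperature in the dark. Absorbance read at 540 nm and converted to nitrite (μmol/L) with a nitrite standard curve. Intra-group variation under 10%.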

[2] = Antiplatelet activity in rabbit platelet rich plasma assessed as inhibition of ADP-induced platelet aggregation at 0.1 mM incubated for 5 mins prior to ADP challenge measured after 5 mins by Born's turbidimetric method relative to control; format: functional; conditions: Oryctolagus cuniculus
Method in brief: (§1)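 Rabbit platelet-rich plasma, adjusted with platelet-poor plasma (centrifuged 3000 rpm, 10 min, room temperature) to 400–450 × 10⁹ platelets/L and used within 3 h of blood collection. PRP pre-incubated with vehicle or compound (0.1 mM) for 5 min at 37 °C, then ADP 10 μM added. Maximum aggregation rate recorded over 5 min by Born turbidimetry. Inhibition (%) = 100% − MAR(compound)/MAR(vehicle). Mean ± SD, n = 6.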

[3] = Antiplatelet activity in rabbit platelet rich plasma assessed as inhibition of ADP-induced platelet aggregation at 0.1 mM incubated for 5 mins prior to ADP challenge measured after 5 mins by Born's turbidimetric method in presence of hemoglobin relative to control; format: functional; conditions: Oryctolagus cuniculus; method in brief: as §1
[4] = test system: Platelet; experiment: Ratio of compound activity to 3-n-butylphthalide activity for inhibition of ADP-induced platelet aggregation in rabbit platelet rich plasma at 0.1 mM; format: functional, Oryctolagus cuniculus
[5] = test system: Platelet; experiment: Ratio of compound activity to 6-amino 3-n-butylphthalide activity for inhibition of ADP-induced platelet aggregation in rabbit platelet rich plasma at 0.1 mM; format: functional, Oryctolagus cuniculus
[6] = Aqueous solubility of the compound in normal saline after 5 hrs by UV-spectrophotometric analysis; conditions: normal saline (aqueous solubility, as described)

Compound: CCCCC1OC(=O)c2cc(NC(=O)CO[N+](=O)[O-])ccc21 (configuration not stated)
- Activity [1]: 3.67 µmol/L
- inhibition at 100 µM [2]: 22.2%

Compound: CCCCC1OC(=O)c2cc(NC(=O)CCO[N+](=O)[O-])ccc21 (configuration not stated)
- Activity [1]: 12.88 µmol/L
- inhibition at 100 µM [3]: 23.1%
- inhibition at 100 µM [2]: 30.4%
- Ratio [4]: 2
- Ratio [5]: 2
- solubility at 5 h [6]: 1180 µM (≈ 380 µg/mL)

Compound: CCCCC1OC(=O)c2cc(NC(=O)c3ccccc3OCCCCO[N+](=O)[O-])ccc21 (configuration not stated)
- inhibition at 100 µM [2]: 13.6%

Compound: CCCCC1OC(=O)c2cc(NC(=O)c3ccc(OCCCO[N+](=O)[O-])cc3)ccc21 (configuration not stated)
- Activity [1]: 3.88 µmol/L
- inhibition at 100 µM [2]: 22.8%
- solubility at 5 h [6]: 750 µM (≈ 321 µg/mL)

Compound: CCCCC1OC(=O)c2cc(N)ccc21 (configuration not stated)
- inhibition at 100 µM [2]: 18.4%

Compound: CCCCC1OC(=O)c2cc(NC(=O)c3cccc(OCCCO[N+](=O)[O-])c3)ccc21 (configuration not stated)
- Activity [1]: 7.27 µmol/L
- inhibition at 100 µM [2]: 28.8%
- solubility at 5 h [6]: 1060 µM (≈ 454 µg/mL)

Compound: CCCCC1OC(=O)c2cc(NC(=O)c3ccc(OCCO[N+](=O)[O-])cc3)ccc21 (configuration not stated)
- Activity [1]: 2.21 µmol/L
- inhibition at 100 µM [2]: 20%

Compound: CCCCC1OC(=O)c2cc(NC(=O)c3cccc(OCCCCO[N+](=O)[O-])c3)ccc21 (configuration not stated)
- inhibition at 100 µM [2]: 21.6%

Compound: CCCCC1OC(=O)c2ccccc21 (racemic) [RAC-3-N-BUTYLPHTHALIDE]
- inhibition at 100 µM [2]: 15.7%
- solubility at 5 h [6]: 540 µM (≈ 103 µg/mL)

Compound: CCCCC1OC(=O)c2cc(NC(=O)CCCO[N+](=O)[O-])ccc21 (configuration not stated)
- Activity [1]: 7.1 µmol/L
- inhibition at 100 µM [2]: 28.6%

Compound: CCCCC1OC(=O)c2cc(NC(=O)c3cccc(OCCO[N+](=O)[O-])c3)ccc21 (configuration not stated)
- Activity [1]: 6.82 µmol/L
- inhibition at 100 µM [2]: 26.6%

Compound: CCCCC1OC(=O)c2cc(NC(=O)c3ccccc3OCCCO[N+](=O)[O-])ccc21 (configuration not stated)
- Activity [1]: 2.18 µmol/L
- inhibition at 100 µM [2]: 16.7%
- solubility at 5 h [6]: 580 µM (≈ 248 µg/mL)

Compound: Clc1ccccc1CN1CCc2sccc2C1 [TICLOPIDINE]
- inhibition at 100 µM [2]: 26.4%

Compound: CCCCC1OC(=O)c2cc(NC(=O)c3ccc(OCCCCO[N+](=O)[O-])cc3)ccc21 (configuration not stated)
- inhibition at 100 µM [2]: 18.2%

Compound: CCCCC1OC(=O)c2cc(NC(=O)c3ccccc3OCCO[N+](=O)[O-])ccc21 (configuration not stated)
- Activity [1]: 1.82 µmol/L
- inhibition at 100 µM [2]: 15.2%

— ChEMBL document CHEMBL2346564, “Synthesis and biological evaluation of nitric oxide releasing derivatives of 6-amino-3-n-butylphthalide as potential antiplatelet agents” (Bioorg Med Chem Lett, 2013)
